From PubChem
NPY1 pot ag: human NPY-Y1 potentiation or agonism, primary screen. P25929. NPY-Y1 expressing cells, potentiator/agonist activation. 220,000 tested, 0.37% active. activation, % at 3.6 µM; in the data active means activation above about 33%, passing the limit was not always enough;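 further: cells stimulated with NPY at EC10 then isoproterenol at EC100; 0% = low agonist plus stimulus and 100% = saturating agonist plus stimulus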
PGE2 EP2 inh: inhibitors of human EP2 prostaglandin E2 receptor | 260,000 tested, 0.52% active | C6 glioma cells expressing human EP2, cAMP TR-FRET; cells stimulated with saturating PGE2 | P43116 | inhibition, % at 25 µM;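 active means percent inhibition above 40 after rounding to a whole number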;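 further: rat C6 glioma host cells with rolipram phosphodiesterase inhibitor present; the protocol text gives 20 µM as final concentration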
Target sequence (P43116 whole entry, looked up): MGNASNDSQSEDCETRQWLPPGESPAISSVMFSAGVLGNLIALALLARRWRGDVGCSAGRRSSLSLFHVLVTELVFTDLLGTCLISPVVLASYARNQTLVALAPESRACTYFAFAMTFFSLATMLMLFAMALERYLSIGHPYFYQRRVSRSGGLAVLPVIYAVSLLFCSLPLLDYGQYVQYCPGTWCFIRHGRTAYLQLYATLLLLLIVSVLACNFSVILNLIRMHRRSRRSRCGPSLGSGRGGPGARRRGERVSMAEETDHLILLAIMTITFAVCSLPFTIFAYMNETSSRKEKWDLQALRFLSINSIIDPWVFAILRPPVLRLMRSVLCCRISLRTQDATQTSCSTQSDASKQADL
EP2 modulator: modulators of human EP2 prostaglandin E2 receptor; P43116; EP2-expressing cells, cAMP HTRF FRET, PGE2 co-stimulation; induction, % at 25 µM; 260,000 tested, 0.83% active; AID 940;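 active means compounds whose cAMP rise, as percent of the full-agonist control response, exceeds 60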;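 further: rat C6 glioma line stably carrying human EP2 under a CMV promoter; the protocol text gives 20 µM as final concentration; 100% = response of wells given 1 µM PGE2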
NPY Y2 blocker: antagonists of human neuropeptide Y receptor Y2; 140,000 tested, 0.99% active; inhibition, % at 2.7 µM; NPY-Y2 expressing cells, antagonist mode; P49146; in the data active means inhibition above about 17%;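 further: 0% = vehicle with agonist challenge and 100% = reference antagonist with challenge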
Target sequence (P49146 whole entry, looked up): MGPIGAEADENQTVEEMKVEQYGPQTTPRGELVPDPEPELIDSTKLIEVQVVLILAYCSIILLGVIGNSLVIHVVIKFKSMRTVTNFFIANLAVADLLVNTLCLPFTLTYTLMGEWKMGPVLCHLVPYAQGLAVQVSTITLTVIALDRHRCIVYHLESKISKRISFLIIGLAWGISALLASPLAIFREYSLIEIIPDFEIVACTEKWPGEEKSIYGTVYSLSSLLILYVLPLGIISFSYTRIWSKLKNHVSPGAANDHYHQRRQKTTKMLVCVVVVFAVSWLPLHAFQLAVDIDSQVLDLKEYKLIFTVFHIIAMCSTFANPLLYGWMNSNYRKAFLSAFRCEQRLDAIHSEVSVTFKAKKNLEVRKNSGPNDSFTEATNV
NPY-Y1 antag: antagonists of human neuropeptide Y receptor Y1; P25929; HEK293-CNG Y1 cells, membrane potential fluorescence; NPY at EC95, then isoproterenol; inhibition, % at 3.6 µM; 200,000 tested, 1% active; AID 1040;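 active means inhibition above the campaign mean inhibition of all tested compounds plus 3 SD, cut at about 20% in these data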;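 further: 0% = DMSO wells given NPY plus isoproterenol and 100% = isoproterenol alone without NPY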
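Material: Y1- and CNG-channel-expressing HEK293 cells / Probe or stimulus: NPY 25 nM then isoproterenol 1 µM plus Ro 20-1724 25 µM / Doses: 3.6 µM single dose, DMSO 0.4% / Schedule: compound incubation 1 h at room temperature, readout 45 min post-stimulation / Signal: membrane potential fluorescence / Benchmarks: isoproterenol-only wells as full block versus NPY-plus-isoproterenol wells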
NPY-Y2 PAM-ag: human NPY-Y2 potentiation or agonism, primary screen; P49146; cells expressing NPY-Y2, potentiator/agonist read-out; activation, % at 3.6 µM; 220,000 tested, 0.45% active; AID 1359; in the data active means activation above about 27%;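 further: cells stimulated with NPY near EC25 plus isoproterenol at EC100; 0% = vehicle plus submaximal agonist and 100% = vehicle plus saturating agonist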
EP2 cAMP induct: EP2 receptor cAMP induction, counter-screens negative. shares compounds with EP2 modulator. calls only at 20 µM (by protocol). 1,300 tested, 47% active. C6 glioma EP2 cells, cAMP HTRF induction; plus low (about EC15) PGE2 agonist;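 active means cAMP induction above 50% in the main assay while under 30% in all four parallel counter assays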;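 further: rat C6 glioma cells stably expressing human EP2 receptor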
Numbers without * were called inactive. In the library only some 2.8% were active in any assay of this set; here they are far more common.

Screening Cc1nn(CC(=O)NCCCN2CCCCC2C)c(=O)c2cc3sccc3n12 (stereo not drawn) returned EP2 modulator -0.8.
Screening O=C(O)COc1cccc(NC(=O)c2ccccc2)c1 returned NPY1 pot ag -6.1, PGE2 EP2 inh 6.8, EP2 modulator 95.7*, NPY Y2 blocker -0.2, NPY-Y1 antag 1.4, NPY-Y2 PAM-ag 4.6 and EP2 cAMP induct active.
`CCn1c(SCC(=O)Nc2ccc(I)cc2C)nnc1-c1ccc(O)cc1` gave PGE2 EP2 inh 8.3 and EP2 modulator -24.2.
`O=C(c1ccccc1O)N1N=C(c2ccccc2)CC1(O)C(F)(F)F` (stereo not drawn) gave NPY1 pot ag 6.2, PGE2 EP2 inh 1.7, EP2 modulator 77.7*, NPY-Y1 antag -6.0, NPY-Y2 PAM-ag -1.6 and EP2 cAMP induct inactive.
`O=c1[nH]nc(Cc2ccc(Cl)cc2Cl)c2ccccc12` gave NPY1 pot ag 5.0, PGE2 EP2 inh 18.9, EP2 modulator 31.7, NPY Y2 blocker 9.2, NPY-Y1 antag 8.2 and NPY-Y2 PAM-ag 12.1.
CN(C)c1cccc(C(=O)N2CCC(Nc3nc(C(F)(F)F)cc(=O)[nH]3)CC2)c1 was read as EP2 modulator 12.7.
`CNC(=O)CSc1nnc(C)n1-c1ccc(N(C)C)cc1` gave PGE2 EP2 inh 9.5 and EP2 modulator -11.9.
Screening COc1cccc2[nH]c3c(N4CCCC(C)C4)ncnc3c12 (stereo not drawn) returned NPY1 pot ag -72.5, PGE2 EP2 inh 6.1, EP2 modulator 93.8*, NPY Y2 blocker 5.4, NPY-Y1 antag 8.9, NPY-Y2 PAM-ag -10.3 and EP2 cAMP induct active.
For COc1ccc(NC(=O)c2csc(Cc3ccc(Cl)cc3)n2)cc1 the results were NPY1 pot ag -24.2, PGE2 EP2 inh 4.2, EP2 modulator -46.7, NPY-Y1 antag -0.7 and NPY-Y2 PAM-ag -16.8.
CC1(C)Cc2c(C#N)c(N3CCCC3)nc(-c3ccco3)c2CO1 was read as NPY1 pot ag 5.9, PGE2 EP2 inh 11.0, EP2 modulator 76.2*, NPY Y2 blocker 0.0, NPY-Y1 antag 1.0, NPY-Y2 PAM-ag 12.6 and EP2 cAMP induct inactive.
`COc1ccc(-n2c(COc3cccc4ccccc34)nnc2SCC(=O)NCc2ccco2)cc1` gave NPY1 pot ag 4.5, PGE2 EP2 inh 11.6, EP2 modulator 65.9*, NPY Y2 blocker 4.1, NPY-Y1 antag 8.0, NPY-Y2 PAM-ag 2.2 and EP2 cAMP induct inactive.
`COc1ccc(CCN2C(=O)C(O)=C(C(=O)c3ccco3)C2c2cccnc2)cc1OC` (stereo not drawn) gave PGE2 EP2 inh 12.1 and EP2 modulator 34.7.
CCC1(C)Cc2ccccc2-c2nc(NCCCO)[nH]c(=O)c21 (stereo not drawn) was read as NPY1 pot ag 19.3, PGE2 EP2 inh 12.5, EP2 modulator 25.1 and NPY-Y2 PAM-ag -4.5.
`CCOC(=O)C1=C(CC)Nc2ccccc2N=C1NC(=O)c1oc2ccccc2c1C` gave NPY1 pot ag -7.2, PGE2 EP2 inh 14.1, EP2 modulator 68.5*, NPY-Y1 antag 9.7, NPY-Y2 PAM-ag 2.5 and EP2 cAMP induct inactive.
CC(=C\c1ccccc1)/C=C1/SC(=S)N(C(C(=O)O)C(C)C)C1=O (stereo not drawn) was read as NPY1 pot ag -10.0, PGE2 EP2 inh 6.0, EP2 modulator 53.7, NPY-Y1 antag 8.5, NPY-Y2 PAM-ag -24.6 and EP2 cAMP induct active.
`COCCOC(=O)c1c(C)oc2ccc(OCc3ccccc3)cc12` gave NPY1 pot ag -49.3, PGE2 EP2 inh 8.5, EP2 modulator 65.2*, NPY Y2 blocker 10.7, NPY-Y1 antag 8.4, NPY-Y2 PAM-ag -27.1 and EP2 cAMP induct inactive.
Screening COc1ccccc1CC(C)NC(=O)c1c(-c2ccncc2)noc1C (stereo not drawn) returned PGE2 EP2 inh 9.8 and EP2 modulator 2.8.
`O=c1c2ccccc2c(=O)c2c1ccc1nc3c(ccc4c(=O)c5ccccc5c(=O)c43)nc12` gave PGE2 EP2 inh 10.3 and EP2 modulator 6.6.
Cc1cccc(NS(=O)(=O)c2ccc(NC(=O)c3ccco3)cc2)c1 was read as PGE2 EP2 inh 10.4 and EP2 modulator -76.6.
`CCC(Sc1nc(-c2ccccc2)c(C#N)c(=O)[nH]1)C(=O)Nc1cc(C)on1` (stereo not drawn) gave NPY1 pot ag 1.6, PGE2 EP2 inh 49.6*, EP2 modulator 75.7*, NPY Y2 blocker 2.0, NPY-Y1 antag 6.2, NPY-Y2 PAM-ag -2.9 and EP2 cAMP induct inactive.
For Cc1ccc(C)c(CN2C(=O)C(C)Oc3ccc(C)cc32)c1 (stereo not drawn) the results were NPY1 pot ag -39.1, PGE2 EP2 inh 4.0, EP2 modulator 79.8*, NPY Y2 blocker 5.6, NPY-Y1 antag 12.4, NPY-Y2 PAM-ag -9.6 and EP2 cAMP induct active.
`CCn1c2ccccc2c2nc3ccccc3nc21` gave NPY1 pot ag -34.0, PGE2 EP2 inh 5.7, EP2 modulator 62.4*, NPY Y2 blocker 0.1, NPY-Y1 antag 4.1, NPY-Y2 PAM-ag -21.0 and EP2 cAMP induct inactive.
For CCN(CC)CCN(Cc1cc2cc(C)ccc2[nH]c1=O)C(=S)NC1CCCCC1 the results were PGE2 EP2 inh 6.8 and EP2 modulator -71.1.
CC(=O)OC[C@@]1(O)C[C@@]23CCC4c5ccoc5CC[C@]4(C)C2CC[C@@H]1C3 (stereo partly drawn) was read as PGE2 EP2 inh 8.9, EP2 modulator 68.5* and EP2 cAMP induct inactive.
For O=C(Cc1ccccc1)N1CCc2ccccc21 the results were NPY1 pot ag -10.2, PGE2 EP2 inh 16.9, EP2 modulator 27.1, NPY Y2 blocker 3.8, NPY-Y1 antag 3.8 and NPY-Y2 PAM-ag -13.5.
CC(C)Cc1nc(N2CCCCC2)c(C#N)c2c1CCC2 was read as NPY1 pot ag -2.9, PGE2 EP2 inh 16.9, EP2 modulator 88.6*, NPY Y2 blocker 3.8, NPY-Y1 antag -2.0, NPY-Y2 PAM-ag -4.0 and EP2 cAMP induct inactive.
`O=c1c(O)c(-c2ccccc2)oc2ccc3occc3c12` gave PGE2 EP2 inh 9.2, EP2 modulator 74.2* and EP2 cAMP induct active.
Cc1cc2c(cc3c(=O)n(CC(=O)NC4CCCCC4)nc(C)n32)o1 was read as PGE2 EP2 inh 10.1 and EP2 modulator -39.9.
